From ChEMBL document CHEMBL3085624, “Design, synthesis, and biological evaluation of novel investigational nonapeptide KISS1R agonists with testosterone-suppressive activity” (J Med Chem, 2013)
Calls of active or inactive are those of the source. The calls are words filed in the database; no cut-off is given here. Non-standard residues stand in square brackets, D forms with d. Residues, ends and D or L forms follow the SMILES beside them. 2Nal = N[C@@H](Cc1ccc2ccccc2c1)C(=O)O; Arg(Me) = CNC(=N)NCCC[C@H](N)C(=O)O; d3Pal = N[C@H](Cc1cccnc1)C(=O)O; d4Pal = N[C@H](Cc1ccncc1)C(=O)O; Cha = N[C@@H](CC1CCCCC1)C(=O)O; azaGly = NNC(=O)O

What was measured:
KiSS-1 receptor [1] = target: KiSS-1 receptor (Rattus norvegicus, UniProt Q924U1); experiment: Binding affinity to rat KISS1R
Sequence of KiSS-1 receptor (Rattus norvegicus, UniProt Q924U1) (Q924U1 whole entry): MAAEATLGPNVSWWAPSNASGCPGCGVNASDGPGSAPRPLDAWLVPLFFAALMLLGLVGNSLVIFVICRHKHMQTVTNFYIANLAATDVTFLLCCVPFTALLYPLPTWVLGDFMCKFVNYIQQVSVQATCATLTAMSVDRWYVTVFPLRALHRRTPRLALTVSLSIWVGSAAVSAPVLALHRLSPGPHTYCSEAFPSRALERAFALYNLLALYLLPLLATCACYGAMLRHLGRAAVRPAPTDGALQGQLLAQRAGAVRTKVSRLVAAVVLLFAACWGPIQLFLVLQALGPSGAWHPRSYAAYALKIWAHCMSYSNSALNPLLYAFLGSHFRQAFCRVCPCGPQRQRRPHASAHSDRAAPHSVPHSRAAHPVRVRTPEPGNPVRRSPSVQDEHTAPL

KiSS-1 receptor [2] = target: T1, KiSS-1 receptor (Homo sapiens, UniProt Q969F8); experiment: Binding affinity to human KISS1R expressed in CHO cell membranes
T1 sequence (Q969F8 whole entry): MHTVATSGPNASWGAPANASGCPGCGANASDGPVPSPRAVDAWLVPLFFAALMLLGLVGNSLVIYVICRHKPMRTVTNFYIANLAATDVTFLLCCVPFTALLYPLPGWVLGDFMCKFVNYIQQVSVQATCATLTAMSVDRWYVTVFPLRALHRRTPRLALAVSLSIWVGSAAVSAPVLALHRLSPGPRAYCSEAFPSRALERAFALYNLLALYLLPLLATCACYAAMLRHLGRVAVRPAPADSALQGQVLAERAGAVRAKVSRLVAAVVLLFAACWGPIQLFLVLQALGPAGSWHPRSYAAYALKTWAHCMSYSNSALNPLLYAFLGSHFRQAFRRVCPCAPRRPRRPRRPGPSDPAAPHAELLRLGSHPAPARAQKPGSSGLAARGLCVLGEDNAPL

KiSS-1 receptor [3] = target: T1, KiSS-1 receptor; experiment: Agonist activity at recombinant human KISS1R expressed in CHO cells assessed as intracellular calcium mobilization incubated for 30 mins at 37 degC and 30 mins at room temperature by Fluo-4 NW staining-based FLIPR assay relative to Metastin (45 to 54); assay type: functional, cell-based
Summary of the method: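 CHO cells stably expressing human KISS1R seeded at 15,000 cells/well, cultured 24 h, then loaded with Fluo-4 Direct in HBSS with 4 mM probenecid and 0.1% BSA (30 min 37 °C, 30 min room temperature). Compounds from 10 µM DMSO stocks diluted in sample buffer and added. Fluorescence read for 2 min at 2 s intervals. Peak counts give agonist activity. EC50 expressed as ratio to metastin(45-54).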

[4] = Metabolic stability in mouse serum assessed as compound remaining at 0.1 mM after 1 hr by HPLC analysis; assay type: ADME; conditions: read-out: Stability
Summary of the method: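 Pooled mouse serum (45 µL) spiked with 5 µL of 1 mM aqueous peptide, giving 0.1 mM initial, and incubated at 37 °C. Aliquots taken at time 0 and after 1 h, quenched by boiling 3 min. Peptide quantified by HPLC peak area. Percent remaining relative to time 0; three independent experiments.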

Rattus norvegicus [5] = experiment: Suppression of testosterone in plasma of rat at 1 nmol/h, sc measured after 13 days by radioimmunoassay; assay type: functional, organism-based
Summary of the method: (§1)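 Male rats given peptide continuously at 1 nmol/h. Plasma testosterone measured after 6 and 13 days; detection limit 0.04 ng/mL.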

Rattus norvegicus [6] = experiment: Suppression of testosterone in plasma of Sprague-Dawley rat at 2 nmol/h, sc measured after 6 days by radioimmunoassay; assay type: functional
Summary of the method: (§2)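 9-week-old male CD(SD)IGS or Copenhagen rats (5/group) given peptide in distilled water by subcutaneous dorsal ALZET osmotic pump (2 mM, 0.001 mL/h) for 6 days; water-pump controls. Plasma (aprotinin/EDTA) testosterone measured by RIA on 0.05 mL. Values below detection limit (0.04 ng/mL) set to 0.04; results expressed as percent of control.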

Rattus norvegicus [7] = experiment: Suppression of testosterone in plasma of rat at 1 nmol/h, sc measured after 6 days by radioimmunoassay; assay type: functional, organism-based; summary of the method: as §1
[8] = Bioavailability in Sprague-Dawley rat at 1 mg/kg, sc; assay type: ADME, organism-based; conditions: in vivo
[9] = Plasma concentration in Copenhagen rat at 2 nmol/h, sc measured after 6 days by radioimmunoassay; assay type: ADME, organism-based
Rattus norvegicus [10] = experiment: Suppression of testosterone in plasma of Copenhagen rat at 2 nmol/h, sc measured after 6 days by radioimmunoassay; assay type: functional, organism-based; summary of the method: as §2
Rattus norvegicus [11] = experiment: Induction of ovulation in immature Wistar rats assessed as increase in number of oocytes at 30 to 100 nmol/kg administered dorsally by stereomicroscopy; assay type: functional, organism-based
Summary of the method: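 23-day-old female Wistar rats primed subcutaneously with eCG 10 IU/animal. Two days later, saline-dissolved agents injected dorsally at 30 or 100 nmol/kg (5 rats/group; saline control 6; hCG 10 IU positive control). Animals killed 24–25 h later. Oöcytes retrieved from oviducal ampulla under stereomicroscopy, or by flushing oviduct and uterus with saline, and counted.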

CNC(N)=NCCC[C@H](NC(=O)[C@H](CC(C)C)NC(=O)NNC(=O)[C@H](Cc1ccccc1)NC(=O)[C@H](CO)NC(=O)[C@H](CC(N)=O)NC(=O)[C@H](Cc1c[nH]c2ccccc12)NC(=O)[C@@H](CO)NC(=O)[C@H](N)Cc1ccc(O)cc1)C(=O)N[C@@H](Cc1ccccc1)C(N)=O
Ki (KiSS-1 receptor [1]): 0.093 nM | Ki (KiSS-1 receptor [2]): 0.086 nM

CNC(=N)NCCC[C@H](NC(=O)[C@H](CC(C)C)NC(=O)NNC(=O)[C@H](Cc1ccccc1)NC(=O)[C@H](CO)NC(=O)[C@H](CC(N)=O)NC(=O)[C@H](Cc1c[nH]c2ccccc12)NC(=O)[C@@H](Cc1cnc[nH]1)NC(=O)[C@H](N)Cc1ccc(O)cc1)C(=O)N[C@@H](Cc1ccccc1)C(N)=O
Ki (KiSS-1 receptor [1]): 0.043 nM | Ki (KiSS-1 receptor [2]): 0.033 nM | fold change (FC) (KiSS-1 receptor [3]): 6.2

CNC(N)=NCCC[C@H](NC(=O)[C@H](CC(C)C)NC(=O)NNC(=O)[C@H](Cc1ccccc1)NC(=O)[C@H](CO)NC(=O)[C@H](CC(N)=O)NC(=O)[C@@H](NC(=O)[C@@H](CC(N)=O)NC(=O)[C@H](N)Cc1ccc(O)cc1)[C@@H](C)O)C(=O)N[C@@H](Cc1ccccc1)C(N)=O
remaining at 1 h, 100 µM [4]: 65.8% | Ki (KiSS-1 receptor [1]): 0.25 nM | Ki (KiSS-1 receptor [2]): 0.29 nM

CCNC(=O)[C@@H]1CCCN1C(=O)[C@H](CCCNC(=N)N)NC(=O)[C@H](CC(C)C)NC(=O)[C@@H](CC(C)C)NC(=O)[C@H](Cc1ccc(O)cc1)NC(=O)[C@H](CO)NC(=O)[C@H](Cc1c[nH]c2ccccc12)NC(=O)[C@H](Cc1c[nH]cn1)NC(=O)[C@@H]1CCC(=O)N1
Activity (Rattus norvegicus [5]): Active

CNC(=N)NCCC[C@H](NC(=O)[C@H](CC(C)C)NC(=O)CNC(=O)[C@H](Cc1ccccc1)NC(=O)[C@H](CO)NC(=O)[C@H](CC(N)=O)NC(=O)[C@H](Cc1c[nH]c2ccccc12)NC(=O)[C@H](CC(N)=O)NC(=O)[C@H](N)Cc1ccc(O)cc1)C(=O)N[C@@H](Cc1ccccc1)C(N)=O
Activity (Rattus norvegicus [6]): Active | fold change (FC) (KiSS-1 receptor [3]): 0.93

CNC(=N)NCCC[C@H](NC(=O)[C@H](CC(C)C)NC(=O)NNC(=O)[C@H](Cc1ccccc1)NC(=O)[C@H](CO)NC(=O)[C@H](CC(N)=O)NC(=O)[C@H](Cc1c[nH]c2ccccc12)NC(=O)[C@H](CC(N)=O)NC(=O)[C@H](N)Cc1cccnc1)C(=O)N[C@@H](Cc1ccccc1)C(N)=O (H-[d3Pal]NWNSF[azaGly]L[Arg(Me)]F-NH2)
Ki (KiSS-1 receptor [1]): 0.14 nM | Ki (KiSS-1 receptor [2]): 0.12 nM | fold change (FC) (KiSS-1 receptor [3]): 2.3

CNC(=N)NCCC[C@H](NC(=O)[C@H](CC(C)C)NC(=O)NNC(=O)[C@H](Cc1ccccc1)NC(=O)[C@H](CO)NC(=O)[C@H](CC(N)=O)NC(=O)[C@H](CC1CCCCC1)NC(=O)[C@@H](CC(N)=O)NC(=O)[C@H](N)Cc1cccnc1)C(=O)N[C@@H](Cc1ccccc1)C(N)=O (H-[d3Pal][dN][Cha]NSF[azaGly]L[Arg(Me)]F-NH2)
Ki (KiSS-1 receptor [1]): 0.18 nM | Ki (KiSS-1 receptor [2]): 0.2 nM | fold change (FC) (KiSS-1 receptor [3]): 10

CNC(=N)NCCC[C@H](NC(=O)[C@H](CC(C)C)NC(=O)NNC(=O)[C@H](Cc1ccccc1)NC(=O)[C@H](CO)NC(=O)[C@H](CC(N)=O)NC(=O)[C@H](Cc1c[nH]c2ccccc12)NC(=O)[C@H](CC(N)=O)NC(=O)[C@@H](C)N)C(=O)N[C@@H](Cc1ccccc1)C(N)=O (H-[dA]NWNSF[azaGly]L[Arg(Me)]F-NH2)
Ki (KiSS-1 receptor [1]): 0.52 nM | Ki (KiSS-1 receptor [2]): 0.51 nM | fold change (FC) (KiSS-1 receptor [3]): 4.9

CC[C@H](C)[C@H](NC(=O)[C@H](N)Cc1ccc(O)cc1)C(=O)N[C@@H](CC(N)=O)C(=O)N[C@@H](CO)C(=O)N[C@@H](Cc1ccccc1)C(=O)NNC(=O)N[C@@H](CC(C)C)C(=O)N[C@@H](CCCNC(=N)NC)C(=O)N[C@@H](Cc1ccccc1)C(N)=O (H-[dY]INSF[azaGly]L[Arg(Me)]F-NH2)
Ki (KiSS-1 receptor [1]): 0.13 nM | Ki (KiSS-1 receptor [2]): 0.12 nM | fold change (FC) (KiSS-1 receptor [3]): 14

CNC(N)=NCCC[C@H](NC(=O)[C@H](CC(C)C)NC(=O)NNC(=O)[C@H](Cc1ccccc1)NC(=O)[C@H](CO)NC(=O)[C@H](CC(N)=O)NC(=O)[C@H](CO)NC(=O)[C@H](N)Cc1ccc(O)cc1)C(=O)N[C@@H](Cc1ccccc1)C(N)=O (H-[dY]SNSF[azaGly]L[Arg(Me)]F-NH2)
Ki (KiSS-1 receptor [1]): 0.3 nM | Ki (KiSS-1 receptor [2]): 0.21 nM

CNC(=N)NCCC[C@H](NC(=O)[C@H](CC(C)C)NC(=O)NNC(=O)[C@H](Cc1ccccc1)NC(=O)[C@H](CO)NC(=O)[C@H](CC(N)=O)NC(=O)[C@@H](NC(=O)[C@H](N)Cc1ccc(O)cc1)[C@@H](C)O)C(=O)N[C@@H](Cc1ccccc1)C(N)=O (H-[dY]TNSF[azaGly]L[Arg(Me)]F-NH2)
Ki (KiSS-1 receptor [1]): 0.24 nM | Ki (KiSS-1 receptor [2]): 0.2 nM | fold change (FC) (KiSS-1 receptor [3]): 8.9

CNC(=N)NCCC[C@H](NC(=O)[C@H](CC(C)C)NC(=O)NNC(=O)[C@H](Cc1ccccc1)NC(=O)[C@H](CO)NC(=O)[C@H](CC(N)=O)NC(=O)[C@H](Cc1c[nH]c2ccccc12)NC(=O)[C@H](N)Cc1ccc(O)cc1)C(=O)N[C@@H](Cc1ccccc1)C(N)=O (H-[dY]WNSF[azaGly]L[Arg(Me)]F-NH2)
remaining at 1 h, 100 µM [4]: 43.4% | Ki (KiSS-1 receptor [1]): 0.059 nM | Ki (KiSS-1 receptor [2]): 0.044 nM | fold change (FC) (KiSS-1 receptor [3]): 2.4

CNC(N)=NCCC[C@H](NC(=O)[C@H](CC(C)C)NC(=O)NNC(=O)[C@H](Cc1ccccc1)NC(=O)[C@H](CO)NC(=O)[C@H](CC(N)=O)NC(=O)[C@H](Cc1ccc2ccccc2c1)NC(=O)[C@H](N)Cc1ccc(O)cc1)C(=O)N[C@@H](Cc1ccccc1)C(N)=O (H-[dY][2Nal]NSF[azaGly]L[Arg(Me)]F-NH2)
Ki (KiSS-1 receptor [1]): 0.051 nM | Ki (KiSS-1 receptor [2]): 0.032 nM

CNC(N)=NCCC[C@H](NC(=O)[C@H](CC(C)C)NC(=O)NNC(=O)[C@H](Cc1ccccc1)NC(=O)[C@H](CO)NC(=O)[C@H](CC(N)=O)NC(=O)[C@H](Cc1ccccc1)NC(=O)[C@@H](CC(N)=O)NC(=O)[C@H](N)Cc1ccc(O)cc1)C(=O)N[C@@H](Cc1ccccc1)C(N)=O (H-[dY][dN]FNSF[azaGly]L[Arg(Me)]F-NH2)
remaining at 1 h, 100 µM [4]: 24.7% | Ki (KiSS-1 receptor [1]): 0.12 nM | Ki (KiSS-1 receptor [2]): 0.12 nM

CNC(=N)NCCC[C@H](NC(=O)[C@H](CC(C)C)NC(=O)NNC(=O)[C@H](Cc1ccccc1)NC(=O)[C@H](CO)NC(=O)[C@H](CC(N)=O)NC(=O)[C@H](CC1CCCCC1)NC(=O)[C@@H](CC(N)=O)NC(=O)[C@H](N)Cc1ccc(O)cc1)C(=O)N[C@@H](Cc1ccccc1)C(N)=O (H-[dY][dN][Cha]NSF[azaGly]L[Arg(Me)]F-NH2)
Ki (KiSS-1 receptor [1]): 0.076 nM | Ki (KiSS-1 receptor [2]): 0.055 nM | fold change (FC) (KiSS-1 receptor [3]): 17

CNC(=N)NCCC[C@H](NC(=O)[C@H](CC(C)C)NC(=O)NNC(=O)[C@H](Cc1ccccc1)NC(=O)[C@H](CO)NC(=O)[C@H](CC(N)=O)NC(=O)[C@@H](Cc1c[nH]c2ccccc12)NC(=O)[C@H](N)Cc1ccc(O)cc1)C(=O)N[C@@H](Cc1ccccc1)C(N)=O (H-[dY][dW]NSF[azaGly]L[Arg(Me)]F-NH2)
Ki (KiSS-1 receptor [1]): 0.11 nM | Ki (KiSS-1 receptor [2]): 0.065 nM | fold change (FC) (KiSS-1 receptor [3]): 4.5

CNC(=N)NCCC[C@H](NC(=O)[C@H](CC(C)C)NC(=O)NNC(=O)[C@H](Cc1ccccc1)NC(=O)[C@H](CO)NC(=O)[C@H](CC(N)=O)NC(=O)[C@@H](Cc1ccncc1)NC(=O)[C@H](N)Cc1ccc(O)cc1)C(=O)N[C@@H](Cc1ccccc1)C(N)=O [KISS1-305] (H-[dY][d4Pal]NSF[azaGly]L[Arg(Me)]F-NH2)
Activity (Rattus norvegicus [7]): Active | Activity (Rattus norvegicus [5]): Active | bioavailability [8]: 40.4% | concentration at 144 h [9]: 0.95 nM | Activity (Rattus norvegicus [10]): Active | Activity (Rattus norvegicus [6]): 0.04 ng/mL | Activity (Rattus norvegicus [11]): Active | remaining at 1 h, 100 µM [4]: 54.9% | Ki (KiSS-1 receptor [1]): 0.1 nM | Ki (KiSS-1 receptor [2]): 0.089 nM | fold change (FC) (KiSS-1 receptor [3]): 4.8
